Experiments:
Format in all cases: functional
HOP-92 = experiment: Growth inhibition of human HOP-92 cells incubated for 48 hrs by sulforhodamine B assay
Summary of the method: (§1)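 NCI five-dose screen covering 0.01–100 µM, prepared as 10-fold or ½-log dilutions from DMSO stock. Cells in RPMI 1640 with 5% FBS were exposed for 48 h at 37 °C after 24 h preincubation. Adherent cells were fixed with TCA (final 10%) and suspension cells were settled before fixing. Stain was SRB, read at 515 nm. GI50 = 50% reduction in net protein increase versus control, with Tz taken at drug addition.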

Malme-3M [1] = experiment: Growth inhibition of human Malme-3M cells at 10 uM incubated for 48 hrs by sulforhodamine B assay relative to control; settings: read-out: GI
Summary of the method: (§2)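 NCI one-dose screen. Cells grown in RPMI 1640 with 5% FBS and 2 mM L-glutamine, plated and incubated 24 h at 37 °C, 5% CO2. DMSO-dissolved drug added, then 48 h further incubation. Adherent cells fixed with cold TCA, suspension cells fixed after settling. Stained with 0.4% SRB, absorbance read at 515 nm. Reported as percent growth relative to no-drug control and time-zero cell number.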

NCI-H226 = experiment: Growth inhibition of human NCI-H226 cells incubated for 48 hrs by sulforhodamine B assay
Summary of the method: (§3)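 NCI five-dose screen (0.01–100 µM; five concentrations plus control). Cells grown in RPMI 1640/5% FBS/2 mM L-glutamine and preincubated 24 h, with time-zero plates TCA-fixed. Drug exposure 48 h at 37 °C, followed by SRB protein staining and reading at 515 nm. GI50 is the concentration at [(Ti-Tz)/(C-Tz)]×100 = 50.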

RXF 393 [2] = experiment: Growth inhibition of human RXF 393 cells incubated for 48 hrs by sulforhodamine B assay; summary of the method: as §3
SNB-19 = experiment: Growth inhibition of human SNB-19 cells at 10 uM incubated for 48 hrs by sulforhodamine B assay relative to control; settings: read-out: GI; summary of the method: as §2
UO-31 [3] = experiment: Growth inhibition of human UO-31 cells incubated for 48 hrs by sulforhodamine B assay
Summary of the method: (§4)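 NCI five-dose assay, with drug stocks in DMSO diluted in medium to five concentrations (10-fold or ½-log series). Cells in RPMI 1640/5% FBS were pre-incubated 24 h, and time-zero plates were TCA-fixed at drug addition. After 48 h at 37 °C, cells were TCA-fixed, SRB-stained and read at 515 nm. GI50 is from [(Ti-Tz)/(C-Tz)]×100 = 50, TGI from Ti = Tz, and LC50 from [(Ti-Tz)/Tz]×100 = -50.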

Malme-3M [4] = experiment: Growth inhibition of human Malme-3M cells incubated for 48 hrs by sulforhodamine B assay; summary of the method: as §3
OVCAR-4 [5] = experiment: Growth inhibition of human OVCAR-4 cells at 10 uM incubated for 48 hrs by sulforhodamine B assay relative to control; settings: read-out: GI; summary of the method: as §2
SR = experiment: Growth inhibition of human SR cells at 10 uM incubated for 48 hrs by sulforhodamine B assay relative to control; settings: read-out: GI; summary of the method: as §2
BT-549 [6] = experiment: Growth inhibition of human BT-549 cells incubated for 48 hrs by sulforhodamine B assay; summary of the method: as §1
NCI/ADR-RES [7] = experiment: Growth inhibition of human NCI/ADR-RES cells at 10 uM incubated for 48 hrs by sulforhodamine B assay relative to control; settings: read-out: GI; summary of the method: as §2
NCI-H460 [8] = experiment: Growth inhibition of human NCI-H460 cells incubated for 48 hrs by sulforhodamine B assay; summary of the method: as §3
NCI-H460 [9] = experiment: Growth inhibition of human NCI-H460 cells at 10 uM incubated for 48 hrs by sulforhodamine B assay relative to control; settings: read-out: GI; summary of the method: as §2
MOLT-4 = experiment: Growth inhibition of human MOLT-4 cells incubated for 48 hrs by sulforhodamine B assay; summary of the method: as §3
HCT-116 = experiment: Growth inhibition of human HCT-116 cells incubated for 48 hrs by sulforhodamine B assay; summary of the method: as §1
BT-549 [10] = experiment: Growth inhibition of human BT-549 cells at 10 uM incubated for 48 hrs by sulforhodamine B assay relative to control; settings: read-out: GI
Summary of the method: (§5)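 NCI-60 single-dose screen. Cells were grown in RPMI 1640 with 5% FBS and 2 mM L-glutamine and plated 24 h before drug addition. Compound was added at one concentration in DMSO-derived medium and incubated for 48 h at 37 °C in 5% CO2. Read-out was SRB protein stain at 515 nm. Result is percent growth versus the no-drug control and the time-zero cell count; values below 0 indicate lethality.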

A498 = experiment: Growth inhibition of human A498 cells incubated for 48 hrs by sulforhodamine B assay; summary of the method: as §4
RXF 393 [11] = experiment: Growth inhibition of human RXF 393 cells at 10 uM incubated for 48 hrs by sulforhodamine B assay relative to control; settings: read-out: GI; summary of the method: as §2
UO-31 [12] = experiment: Growth inhibition of human UO-31 cells at 10 uM incubated for 48 hrs by sulforhodamine B assay relative to control; settings: read-out: GI
Summary of the method: (§6)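 NCI one-dose screen across a 59-line panel. Cells were grown in RPMI 1640 with 5% FBS and 2 mM L-glutamine, plated and pre-incubated 24 h, then exposed to drug for 48 h at 37 °C, 5% CO2. Adherent cells were fixed with cold TCA (10% final), stained with 0.4% SRB in 1% acetic acid and read at 515 nm. Result is percent growth relative to no-drug control and time-zero cell count.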

NCI/ADR-RES [13] = experiment: Growth inhibition of human NCI/ADR-RES cells incubated for 48 hrs by sulforhodamine B assay; summary of the method: as §3
IGROV-1 = experiment: Growth inhibition of human IGROV-1 cells at 10 uM incubated for 48 hrs by sulforhodamine B assay relative to control; settings: read-out: GI; summary of the method: as §5
M14 = experiment: Growth inhibition of human M14 cells incubated for 48 hrs by sulforhodamine B assay; summary of the method: as §1
OVCAR-5 = experiment: Growth inhibition of human OVCAR-5 cells incubated for 48 hrs by sulforhodamine B assay; summary of the method: as §3
SF-539 = experiment: Growth inhibition of human SF-539 cells incubated for 48 hrs by sulforhodamine B assay; summary of the method: as §3
SN12C = experiment: Growth inhibition of human SN12C cells incubated for 48 hrs by sulforhodamine B assay; summary of the method: as §3
PC-3 = experiment: Growth inhibition of human PC-3 cells incubated for 48 hrs by sulforhodamine B assay; summary of the method: as §3
TK-10 = experiment: Growth inhibition of human TK-10 cells at 10 uM incubated for 48 hrs by sulforhodamine B assay relative to control; settings: read-out: GI; summary of the method: as §6
K562 = experiment: Growth inhibition of human K562 cells at 10 uM incubated for 48 hrs by sulforhodamine B assay relative to control; settings: read-out: GI; summary of the method: as §5
HOP-62 = experiment: Growth inhibition of human HOP-62 cells incubated for 48 hrs by sulforhodamine B assay; summary of the method: as §1
NCI-H522 = experiment: Growth inhibition of human NCI-H522 cells incubated for 48 hrs by sulforhodamine B assay; summary of the method: as §3
SK-OV-3 = experiment: Growth inhibition of human SK-OV-3 cells incubated for 48 hrs by sulforhodamine B assay; summary of the method: as §3
U-251 = experiment: Growth inhibition of human U-251 cells at 10 uM incubated for 48 hrs by sulforhodamine B assay relative to control; settings: read-out: GI; summary of the method: as §6
HCC 2998 = experiment: Growth inhibition of human HCC 2998 cells incubated for 48 hrs by sulforhodamine B assay; summary of the method: as §1
KM12 = experiment: Growth inhibition of human KM12 cells incubated for 48 hrs by sulforhodamine B assay; summary of the method: as §1
OVCAR-4 [14] = experiment: Growth inhibition of human OVCAR-4 cells incubated for 48 hrs by sulforhodamine B assay; summary of the method: as §3

Compound | GI50 (HOP-92) [µM] | GI50 (NCI-H226) [µM] | GI50 (RXF 393 [2]) [µM] | GI50 (UO-31 [3]) [µM] | GI50 (Malme-3M [4]) [µM] | GI50 (BT-549 [6]) [µM] | GI50 (NCI-H460 [8]) [µM] | GI50 (MOLT-4) [µM] | GI50 (HCT-116) [µM] | GI50 (A498) [µM] | GI50 (NCI/ADR-RES [13]) [µM] | GI50 (M14) [µM] | GI50 (OVCAR-5) [µM] | GI50 (SF-539) [µM] | GI50 (SN12C) [µM] | GI50 (PC-3) [µM] | GI50 (HOP-62) [µM] | GI50 (NCI-H522) [µM] | GI50 (HCC 2998) [µM] | GI50 (KM12) [µM] | other results
COc1cc2nc(-c3ccc(Cl)cc3)cc(OCCCN3CCOCC3)c2cc1OC | 1.36 | 0.997 | 1.12 | 1.78 | 2.01 | 2.59 | 0.958 | 2.85 | 1.59 | 1.59 | 1.15 | 0.545 | 1.58 | 2.99 | 1.3 | 2.63 | 1.98 | 2.17 | 1.97 | 3.87 | inhibition of growth at 10 µM (Malme-3M [1]): 62%; inhibition of growth at 10 µM (SNB-19): 62%; inhibition of growth at 10 µM (OVCAR-4 [5]): 62%; inhibition of growth at 10 µM (SR): 62%; inhibition of growth at 10 µM (NCI/ADR-RES [7]): 62%; inhibition of growth at 10 µM (NCI-H460 [9]): 62%; inhibition of growth at 10 µM (BT-549 [10]): 62%; inhibition of growth at 10 µM (RXF 393 [11]): 62%; inhibition of growth at 10 µM (UO-31 [12]): 62%; inhibition of growth at 10 µM (IGROV-1): 62%; inhibition of growth at 10 µM (TK-10): 62%; inhibition of growth at 10 µM (K562): 62%; GI50 (SK-OV-3): 3 µM; inhibition of growth at 10 µM (U-251): 62%
COc1cc2nc(-c3ccc(C(F)(F)F)cc3)cc(OCCCN3CCC(O)CC3)c2cc1OC | 1.68 | 1.59 | 1.34 | 2.71 | 2.65 | 6.59 | 0.835 | 3.27 | 0.671 | 2.37 | 0.847 | 0.535 | 3.14 | 5.75 | 1.44 | 3.66 | 1.8 | 4.15 | 4.07 | 6.87 | GI50 (OVCAR-4 [14]): 9.14 µM; GI50 (SK-OV-3): 10.6 µM
COc1cc2nc(-c3ccc(C(F)(F)F)cc3)cc(OCCCN3CCCC3)c2cc1OC | 0.46 | 0.343 | 1.13 | 2.02 | 1.01 | 1.99 | 0.528 | 0.994 | 0.456 | 1.58 | 0.458 | 0.336 | 0.803 | 1.87 | 0.673 | 1.07 | 1.03 | 1.74 | 1.45 | 1.34 | GI50 (OVCAR-4 [14]): 3.71 µM; GI50 (SK-OV-3): 2.55 µM
COc1cc2nc(-c3ccc(Cl)cc3)cc(OCCCN3CCCCC3)c2cc1OC | 1.02 | 1.12 | 1.08 | 1.87 | 1.74 | 1.43 | 0.842 | 2.04 | 0.828 | 1.4 | 0.898 | 0.412 | 1.16 | 2.57 | 0.946 | 1.74 | 2.37 | 3.28 | 2.34 | 3.07 | inhibition of growth at 10 µM (Malme-3M [1]): 62%; inhibition of growth at 10 µM (SNB-19): 62%; inhibition of growth at 10 µM (OVCAR-4 [5]): 62%; inhibition of growth at 10 µM (SR): 62%; GI50 (OVCAR-4 [14]): 3.85 µM; inhibition of growth at 10 µM (NCI/ADR-RES [7]): 62%; inhibition of growth at 10 µM (NCI-H460 [9]): 62%; inhibition of growth at 10 µM (BT-549 [10]): 62%; inhibition of growth at 10 µM (RXF 393 [11]): 62%; inhibition of growth at 10 µM (UO-31 [12]): 62%; inhibition of growth at 10 µM (IGROV-1): 62%; inhibition of growth at 10 µM (TK-10): 62%; inhibition of growth at 10 µM (K562): 62%; inhibition of growth at 10 µM (U-251): 62%
COc1cc2nc(-c3ccc(C(F)(F)F)cc3)cc(OCCCN3CCOCC3)c2cc1OC | 1 | 0.406 | 0.706 | 1.77 | 1.38 | 5 | 0.639 | 2.51 | 0.583 | 1.51 | 0.64 | 0.355 | 1.92 | – | 0.675 | 2.19 | 1.67 | 2.52 | 1.41 | 3.42 | GI50 (OVCAR-4 [14]): 10.3 µM; GI50 (SK-OV-3): 5.04 µM

From ChEMBL document CHEMBL4732237, “Discovery of 4-alkoxy-2-aryl-6,7-dimethoxyquinolines as a new class of topoisomerase I inhibitors endowed with potent in vitro anticancer activity” (2021)
